Series [1] relates to Liver microsome. In words: Intrinsic clearance in human liver microsomes assessed per mg of protein at 0.1 uM by LC-MS/MS method in presence or absence of NADPH. The series is classed as ADME.
In series [2] the test system is Mycobacterium tuberculosis. Put plainly: Antimicrobial activity against GFP expressing recombinant Mycobacterium tuberculosis H37RvMA under 7H9 medium assessed as growth inhibition after 14 days by broth microdilution method. The series is classed as functional. The note with it: 336 h. (In general: Dilution methods test growth across graded concentrations, often in twofold steps.)

Series [3] relates to Liver microsome. In words: Intrinsic clearance in rat liver microsomes assessed per mg of protein at 0.1 uM by LC-MS/MS method in presence or absence of NADPH. The series is classed as ADME. In general terms: Liver microsomes are vesicles of endoplasmic reticulum, rich in cytochrome P450 enzymes.
The nature of series [4]: Kinetic solubility in FaSSIF at pH 6.5 after 2 hours at 25 degC by shake flask method. The series is classed as physicochemical. Conditions: read-out: Kinetic_solubility.
Series [5] has as its system Mycobacterium tuberculosis. Put plainly: Antimicrobial activity against GFP expressing recombinant Mycobacterium tuberculosis H37RvMA under GAST/Fe medium assessed as growth inhibition after 14 days by broth microdilution method. The series is classed as functional. The note with it: 336 h.
Series [6] in a line: Intrinsic clearance in mouse liver microsomes assessed per mg of protein at 0.1 uM by LC-MS/MS method in presence or absence of NADPH. The series is classed as ADME.
Another series deals with Vero. Put plainly: Cytotoxicity against African green monkey Vero cells assessed as cell viability by MTT assay. The note with it: Chlorocebus sabaeus. The series is classed as cell-based. Put shortly: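 VERO kidney epithelial cells from African green monkey were exposed to compounds at concentrations up to 100 μM, and IC₅₀ was reported.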
(In general: Tetrazolium assays rely on reduction of a dye to a coloured formazan, in cell work by metabolically active cells.)

The nature of series [7]: Metabolic stability in human liver S9 fractions assessed as residual compound at 0.1 uM after 40 mins by LC-MS/MS method in presence or absence of NADPH. The note with it: read-out: Stability. The series is classed as ADME.
The nature of series [8]: Half life in human plasma at 0.1 uM by LC-MS/MS method. The series is classed as ADME, cell-free.
The nature of series [9]: Octanol-phosphate buffer partition coefficient, log D of the compound at 100 uM at pH 7.4 after 3 hrs by shake flask method. The series is classed as physicochemical.
In series [10] the test system is Mycobacterium tuberculosis. In words: Antimicrobial activity against Mycobacterium tuberculosis H37RvMA under GAST/Fe medium assessed as growth inhibition after 14 days by alamar blue assay. The series is classed as functional. Conditions: 336 h. The method, boiled down:
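Broth microdilution in GAST/Fe medium against fully virulent Mtb H37RvMa or its derived strains (cytochrome bd oxidase deletion ΔcydKO; qcrB Ala317Thr point mutant). Plates were incubated 14 days, growth was read by Alamar Blue, and MIC90 was taken as the potency value.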

The subject of series [11] is Mycobacterium tuberculosis. In words: Antimicrobial activity against clinical isolates of Mycobacterium tuberculosis SAWC 2371 Haarlem under 7H9 medium assessed as growth inhibition after 14 days by alamar blue assay. Conditions: 336 h. The series is classed as functional.
Series [12] concerns Mycobacterium tuberculosis. In words: Antimicrobial activity against clinical isolates of Mycobacterium tuberculosis SAWC 3385 Cas1/Delhi under 7H9 medium assessed as growth inhibition after 14 days by alamar blue assay. The series is classed as functional. Conditions: 336 h.
In series [13] the test system is Mycobacterium tuberculosis. In words: Antimicrobial activity against clinical isolates of Mycobacterium tuberculosis SAWC 3933 LCC under 7H9 medium assessed as growth inhibition after 14 days by alamar blue assay. The series is classed as functional. Conditions: 336 h.
The test system of series [14] is Mycobacterium tuberculosis. In words: Antimicrobial activity against clinical isolates of Mycobacterium tuberculosis SAWC 3906 Atyp-beijing under 7H9 medium assessed as growth inhibition after 14 days by alamar blue assay. The series is classed as functional. The note with it: 336 h.
Series [15] is described as follows: Metabolic stability in human liver microsomes assessed as residual compound at 0.1 uM after 30 mins by LC-MS/MS method in presence or absence of NADPH. Conditions: read-out: Stability. The series is classed as ADME.
Series [16] in a line: Metabolic stability in mouse liver microsomes assessed as residual compound at 0.1 uM after 30 mins by LC-MS/MS method in presence or absence of NADPH. The series is classed as ADME. The note with it: read-out: Stability.
Series [17] in a line: Metabolic stability in rat liver microsomes assessed as residual compound at 0.1 uM after 30 mins by LC-MS/MS method in presence or absence of NADPH. The series is classed as ADME. Conditions: read-out: Stability.

Converted amounts (≈) assume the structure as drawn. Bounds are passed on as bounds.

The term MIC90 denotes the lowest concentration that inhibits either 90% of growth or 90% of the strains tested, depending on the study. Broadly, the IC50 is the point on the concentration scale where inhibition reaches its midpoint. The half-life is the time needed for the level to fall by half in the phase considered. One may read the logD as the decadic logarithm of the distribution of all forms, ionised or not, between an organic phase and buffer at a given pH. As for `Cc1noc(-c2nc(C)c3c(c2N)C(=O)N(Cc2cccc(OC(F)(F)F)c2)C3=O)n1`, the CLint came out at 15.4 µL/min/mg in the series on Liver microsome [1], 32.4 µL/min/mg with Liver microsome [3] and 65.7 µL/min/mg in series [6]. Moreover, the figures for the MIC90 in [2], in series [5] and in series [10] were above 20 µM, 0.052 µM and 0.0637 µM (≈ 0.0276 µg/mL), respectively. The solubility kinetic at 2 h in series [4] turned out to be 6.3 µM (≈ 2.73 µg/mL). The IC50 in the series with Vero is above 100 µM. Moreover, in series [7], the remaining at 40 min, 0.1 µM is 93%. In series [8], this compound came in with a half-life at 0.1 µM above 6 h. The compound further yielded a pH-dependent lipophilicity (logD) at 3 h, 100 µM in [9] of 3.64.

Consider `COc1cccc(CN2C(=O)c3c(C)nc(-c4nc(C)no4)c(N)c3C2=O)c1`, for which the MIC90 in series [11] was 0.3 µM (≈ 0.114 µg/mL); in series [12], 0.075 µM (≈ 0.0285 µg/mL); in series [13] it was 0.15 µM (≈ 0.0569 µg/mL); in series [10] it was below 0.156 µM; in [14], 0.075 µM (≈ 0.0285 µg/mL). For the same compound, the solubility kinetic at 2 h in series [4] is below 5 µM.

As for `Cc1nc(-c2nc(C(F)(F)F)no2)c(N)c2c1C(=O)N(Cc1ccccc1)C2=O`, the remaining at 0.5 h, 0.1 µM amounted to 100% in series [15], 20% in series [16] and 83% in series [17]. The solubility kinetic at 2 h in series [4] was below 5 µM. In the series on Vero, the IC50 is above 100 µM. Further, in series [10], the MIC90 was found to be 20 µM (≈ 8.07 µg/mL).

As to `CCOC(=O)c1nc(C)c2c(c1N)C(=O)N(Cc1ccccc1)C2O` (stereo not given), the figures for the remaining at 0.5 h, 0.1 µM in series [15], in series [16] and in [17] were 99%, 89% and 81%, respectively. The solubility kinetic at 2 h in [4] was found to be 41.5 µM (≈ 14.2 µg/mL). Besides, the IC50 with Vero is above 100 µM. Also, the MIC90 in series [10] stood at 0.144 µM (≈ 0.0492 µg/mL).

Regarding `Cc1nnc(-c2nc(C)c3c(c2N)C(=O)N(Cc2ccccc2)C3=O)o1`, the remaining at 0.5 h, 0.1 µM in series [15] stood at 63%; in series [16], 57%; in series [17], 50%. In series [4], the solubility kinetic at 2 h is below 5 µM. The IC50 in the series with Vero was above 100 µM. In series [10], the MIC90 is above 160 µM.

Source of the values: ChEMBL document CHEMBL3734652, “Pyrrolo[3,4-c]pyridine-1,3(2H)-diones: A Novel Antimycobacterial Class Targeting Mycobacterial Respiration” (J Med Chem, 2015).
